Square brackets hold non-standard residues; d marks the D form. Peptide text beside a SMILES is read from it. * marks the point of attachment. X1 = CC(C)C[C@@H](C(=O)*)N1C(=O)N[C@H](Cc2c[nH]c3ccccc23)C1=O Where only a bound is given, the exact number is not on record here.

One may read the Ki as the dissociation constant of the complex between target and ligand, obtained from inhibition or displacement.

The first assay deals with T1, Gonadotropin-releasing hormone receptor (Rattus norvegicus, UniProt P30969).
T1 sequence (P30969 whole entry): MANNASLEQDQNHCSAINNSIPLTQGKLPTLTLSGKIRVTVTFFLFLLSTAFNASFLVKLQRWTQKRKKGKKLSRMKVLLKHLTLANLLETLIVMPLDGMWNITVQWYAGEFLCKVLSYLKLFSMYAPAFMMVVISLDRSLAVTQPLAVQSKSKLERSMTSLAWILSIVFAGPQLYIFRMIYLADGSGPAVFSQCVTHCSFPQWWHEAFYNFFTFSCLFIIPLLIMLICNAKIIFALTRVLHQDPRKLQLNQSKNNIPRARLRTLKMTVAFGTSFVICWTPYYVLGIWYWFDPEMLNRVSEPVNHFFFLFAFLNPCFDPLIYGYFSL
The assay can be described thus: Inhibition constant for the displacement of specific binding of [125I][D-Lys6]-GnRH (Kd=177 pM) bound to rat pituitary membranes; No significant binding at 10 uM. The format is cell membranes, Membrane. The method, boiled down: (§1)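 Membranes from proestrous Wistar-derived rat pituitaries (25 μg protein/tube) incubated 90 min at 4 °C with 23.5 pM 125I-[D-Lys6]GnRH plus increasing unlabeled peptide (up to 10 μM, DMSO ≤1%) in 10 mM Tris-HCl/0.1% BSA. Filtration on GF/C, gamma counting. Nonspecific binding from 1 μM [D-Lys6]GnRH. Ki fitted from displacement curves; two experiments in triplicate, mean ± SEM.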
For `CC[C@H](C)[C@H](N)C(=O)N[C@H](C(=O)N[C@@H](Cc1ccccc1)C(=O)N[C@H](Cc1c[nH]c2ccccc12)C(=O)N[C@@H](CC(C)C)C(=O)N[C@@H](CC(=O)O)C(=O)O)[C@@H](C)CC`, the inhibition constant (Ki) result is recorded as “Not Active”.
As for `CC[C@H](C)[C@H](N)C(=O)N[C@H](C(=O)N[C@@H](Cc1c[nH]cn1)C(=O)N[C@H](Cc1c[nH]c2ccccc12)C(=O)N[C@@H](CC(C)C)C(=O)N[C@@H](CC(=O)O)C(=O)O)[C@@H](C)CC`, the inhibition constant (Ki) entry is on record as “Not Active”.

Another assay addresses T1, Gonadotropin-releasing hormone receptor. The assay can be described thus: Inhibition constant for the displacement of specific binding of [125I][D-Lys6]-GnRH (Kd=177 pM) bound to rat pituitary membranes. The format is cell membranes, Membrane. The method, boiled down: as §1
In turn, `CC[C@H](C)[C@H](N)C(=O)N[C@H](C(=O)N[C@@H](Cc1c[nH]c2ccccc12)C(=O)N[C@H](Cc1c[nH]cn1)C(=O)N[C@@H](CC(C)C)C(=O)N[C@@H](CC(=O)O)C(=O)O)[C@@H](C)CC` returned an inhibition constant (Ki) of 500 nM.
`CC[C@H](C)[C@H](N)C(=O)N[C@H](C(=O)N[C@@H](Cc1c[nH]c2ccccc12)C(=O)N[C@H](Cc1c[nH]c2ccccc12)C(=O)N[C@@H](CC(C)C)C(=O)N[C@@H](CC(=O)O)C(=O)O)[C@@H](C)CC` registered a Ki of 700 nM.
`CC[C@H](C)[C@H](N)C(=O)N[C@H](C(=O)N[C@@H](Cc1c[nH]c2ccccc12)C(=O)N[C@@H](Cc1c[nH]c2ccccc12)C(=O)N[C@@H](CC(C)C)C(=O)N[C@@H](CC(=O)O)C(=O)O)[C@@H](C)CC`: the inhibition constant (Ki) stood at 4000 nM.
On the same count and under the same terms, the value for `CC[C@H](C)[C@H](N)C(=O)N[C@H](C(=O)N[C@@H](Cc1c[nH]c2ccccc12)C(=O)N[C@H](C)C(=O)N[C@@H](CC(C)C)C(=O)N[C@@H](CC(=O)O)C(=O)O)[C@@H](C)CC` was over 10000 nM.
Still for that read-out and setting: next, `CC[C@H](C)[C@H](N)C(=O)N[C@H](C(=O)N[C@@H](Cc1c[nH]c2ccccc12)C(=O)N[C@H](Cc1ccccc1)C(=O)N[C@@H](CC(C)C)C(=O)N[C@@H](CC(=O)O)C(=O)O)[C@@H](C)CC`: 8000 nM; `CC[C@H](C)[C@H](NC(=O)[C@H](CCCNC(=N)N)NC(=O)[C@H](CC(C)C)NC(=O)[C@@H](Cc1c[nH]c2ccccc12)NC(C)=O)C(=O)N[C@H](C(=O)N[C@@H](Cc1c[nH]c2ccccc12)C(=O)O)[C@@H](C)CC`: 2000 nM.
On the same count and under the same terms, next, `CC[C@H](C)[C@@H]1NC(=O)CSC[C@@H](C(=O)O)NC(=O)[C@H](CC(C)C)NC(=O)[C@@H](Cc2c[nH]c3ccccc23)NC(=O)[C@H](Cc2c[nH]c3ccccc23)NC(=O)[C@H]([C@@H](C)CC)NC1=O`: 320 nM; `CC[C@H](C)[C@@H]1NC(=O)[C@H](CC(=O)O)NC(=O)[C@H](CC(C)C)NC(=O)[C@@H](Cc2c[nH]c3ccccc23)NC(=O)[C@H](Cc2c[nH]c3ccccc23)NC(=O)[C@H]([C@@H](C)CC)NC1=O`: 700 nM; `CC[C@H](C)[C@H](NC(=O)[C@H](CC(=O)O)NC(=O)[C@H](CC(C)C)NC(=O)[C@H](N)Cc1c[nH]c2ccccc12)C(=O)N[C@H](C(=O)N[C@@H](Cc1c[nH]c2ccccc12)C(=O)O)[C@@H](C)CC`: 8000 nM.
Molecule `CC[C@H](C)[C@H](NC(=O)[C@H](CC(=O)O)NC(=O)[C@H](CC(C)C)NC(=O)[C@@H](Cc1c[nH]c2ccccc12)NC(C)=O)C(=O)N[C@H](C(=O)N[C@@H](Cc1c[nH]c2ccccc12)C(=O)O)[C@@H](C)CC` (Ac-[dW]LDIIW-OH) showed a Ki of 1900 nM.
Same read-out and setting: the value for `CC[C@H](C)[C@H](NC(=O)[C@H](CC(=O)O)NC(=O)[C@H](CC(C)C)N1C(=O)N[C@H](Cc2c[nH]c3ccccc23)C1=O)C(=O)N[C@H](C(=O)N[C@@H](Cc1c[nH]c2ccccc12)C(=O)O)[C@@H](C)CC` (X1-DIIW-OH) was 230 nM.

For the next assay, the target named is T2, Endothelin receptor (Rattus norvegicus, UniProt P26684+P21451).
T2 sequence (P26684 whole entry): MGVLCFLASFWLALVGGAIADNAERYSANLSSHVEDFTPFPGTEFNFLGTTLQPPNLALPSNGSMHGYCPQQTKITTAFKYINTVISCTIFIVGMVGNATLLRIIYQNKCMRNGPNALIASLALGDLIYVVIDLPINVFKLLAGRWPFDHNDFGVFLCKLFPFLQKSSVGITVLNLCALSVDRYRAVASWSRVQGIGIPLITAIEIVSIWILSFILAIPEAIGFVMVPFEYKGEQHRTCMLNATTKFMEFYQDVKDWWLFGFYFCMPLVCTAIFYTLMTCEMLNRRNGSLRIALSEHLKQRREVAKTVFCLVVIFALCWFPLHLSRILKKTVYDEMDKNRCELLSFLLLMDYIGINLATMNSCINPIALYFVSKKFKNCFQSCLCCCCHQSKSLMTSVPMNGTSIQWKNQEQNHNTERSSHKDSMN
T2 sequence (P21451 whole entry): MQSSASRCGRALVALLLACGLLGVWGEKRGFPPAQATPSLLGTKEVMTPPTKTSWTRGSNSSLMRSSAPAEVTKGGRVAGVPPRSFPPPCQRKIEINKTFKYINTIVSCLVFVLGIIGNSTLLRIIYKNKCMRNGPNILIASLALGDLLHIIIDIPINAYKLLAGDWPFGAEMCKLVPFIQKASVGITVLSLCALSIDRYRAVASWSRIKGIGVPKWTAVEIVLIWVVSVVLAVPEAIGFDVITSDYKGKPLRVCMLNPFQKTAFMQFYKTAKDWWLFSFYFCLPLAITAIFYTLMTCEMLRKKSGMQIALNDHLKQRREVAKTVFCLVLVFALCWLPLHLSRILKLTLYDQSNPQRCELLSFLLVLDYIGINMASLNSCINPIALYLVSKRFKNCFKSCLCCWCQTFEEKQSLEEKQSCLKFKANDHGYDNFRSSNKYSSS
The assay can be described thus: Inhibition constant for the displacement of specific binding of [125I]-ET (Kd=2 nM) bound to rat pituitary membrane. The format is tissue-based, Pituitary gland.
`CC[C@H](C)[C@H](NC(=O)[C@H](CC(=O)O)NC(=O)[C@H](CC(C)C)NC(=O)[C@H](N)Cc1c[nH]c2ccccc12)C(=O)N[C@H](C(=O)N[C@@H](Cc1c[nH]c2ccccc12)C(=O)O)[C@@H](C)CC` showed a Ki of 55000 nM.
Still for that read-out and setting: next, `CC[C@H](C)[C@H](NC(=O)[C@H](CC(=O)O)NC(=O)[C@H](CC(C)C)N1C(=O)N[C@H](Cc2c[nH]c3ccccc23)C1=O)C(=O)N[C@H](C(=O)N[C@@H](Cc1c[nH]c2ccccc12)C(=O)O)[C@@H](C)CC` (X1-DIIW-OH): 6000 nM.
